Reference: ChEMBL document CHEMBL1149103, “Anticonvulsant activity of phenylmethylenehydantoins: a structure-activity relationship study” (2004)

Assays:
Mus musculus [1] = species on record: Mus musculus; assay: Anticonvulsant activity expressed as log(1/EDMES(2.5)) in MES assay on mice that responded a score of 2.5; type: functional
How it was run: (§1)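 Male Swiss albino mice ([…]), pre-screened by passing a 5 min rotorod test. Compound in DMSO given ip, starting at 100 mg/kg, later doses raised or lowered to complete the dose-activity profile. After 30 min, 45 mA ([…]) for 0.2 s via auricular electrodes. Seizure scored 1 (no protection) to 4 (full), averaged over 5-6 mice per dose. Effective dose taken as the dose giving a score of 2.5; log value used for QSAR.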

Mus musculus [2] = species on record: Mus musculus; assay: Anticonvulsant activity measured as effective dose required to produce a response score of 2.5 in MES assay on mice; type: functional; how it was run: as §1

Row | Structure (SMILES) | Log 1/EDMES(2.5) (Mus musculus [1]) | EDMES(2.5) (Mus musculus [2]) [mg/kg]
1 | Cc1ccc(/C=C2\NC(=O)NC2=O)cc1 | -2.3 | >200
2 | O=C1NC(=O)/C(=C/c2ccccc2OCc2ccccc2)N1 | -2.3 | >200
3 | O=C1NC(=O)/C(=C/c2ccc(Cl)cc2)N1 | -2.3 | >200
4 | Cc1ccccc1/C=C1\NC(=O)NC1=O | -1.77 | 59
5 | O=C1NC(=O)/C(=C/c2ccc(C(F)(F)F)cc2)N1 | -1.81 | 64
6 | O=C1NC(=O)/C(=C/c2ccc(-c3ccccc3)cc2)N1 | -2.3 | >200
7 | O=C1NC(=O)/C(=C/c2ccccc2Cl)N1 | -2.3 | 198
8 | O=C1NC(=O)/C(=C/c2ccc([N+](=O)[O-])cc2)N1 | -2.3 | >200
9 | CN(C)c1ccc(/C=C2\NC(=O)NC2=O)cc1 | -2.3 | >200
10 | O=C1NC(=O)/C(=C/C2CCCCC2)N1 | -2.19 | 156
11 | Cc1cc(C)c(/C=C2/NC(=O)NC2=O)c(C)c1 | -1.45 | 28
12 | Cc1ccc(/C=C2\NC(=O)NC2=O)c(C)c1 | -1.59 | 39
13 | O=C1NC(=O)/C(=C/c2cccc(F)c2)N1 | -2.24 | 172
14 | O=C1NC(=O)/C(=C/c2ccc(Br)cc2)N1 | -2.3 | >200
15 | O=C1NC(=O)/C(=C\c2c(Cl)cccc2Cl)N1 | -1.86 | 72
16 | CC(C)(C)c1ccc(/C=C2\NC(=O)NC2=O)cc1 | -2.3 | >200
17 | O=C1NC(=O)/C(=C/c2ccccc2O)N1 | -2.3 | >200
18 | Cc1cccc(/C=C2\NC(=O)NC2=O)c1 | -1.87 | 74
19 | O=C1NC(=O)/C(=C/c2ccc(O)cc2)N1 [4-HYDROXYPHENYLMETHYLENE HYDANTOIN] | -2.3 | >200
20 | O=C1NC(=O)C(c2ccccc2)(c2ccccc2)N1 [PHENYTOIN] | -1.48 | 30
21 | O=C1NC(=O)/C(=C/c2ccc(F)cc2)N1 | -2.3 | >200
22 | O=C1NC(=O)/C(=C/c2cccs2)N1 | -2.3 | >200
23 | CC(C)c1ccc(/C=C2\NC(=O)NC2=O)cc1 | -1.9 | 80
24 | O=C1NC(=O)/C(=C/c2ccco2)N1 | -2.22 | 167
25 | O=C1NC(=O)/C(=C/c2ccc3[nH]c4ccccc4c3c2)N1 | -2.3 | >200
26 | O=C1NC(=O)/C(=C/c2ccc(Cl)cc2Cl)N1 | -2.3 | >200
27 | O=C1NC(=O)/C(=C/c2cccc(Br)c2)N1 | -1.95 | 89
28 | O=C1NC(=O)/C(=C/c2ccccc2)N1 | -2.1 | 125

Row | Structure (SMILES) | Log 1/EDMES(2.5) (Mus musculus [1]) | EDMES(2.5) (Mus musculus [2]) [mg/kg]
29 | N#Cc1ccc(/C=C2\NC(=O)NC2=O)cc1 | -2.3 | >200
30 | O=C1NC(=O)/C(=C/c2ccccn2)N1 | -2.15 | 141
31 | O=C1NC(=O)/C(=C/c2cccc3ccccc23)N1 | -2.3 | >200
32 | O=C1NC(=O)/C(=C/c2ccc3ccccc3c2)N1 | -2.3 | >200
33 | CCN(CC)c1ccc(/C=C2\NC(=O)NC2=O)cc1 | -2.3 | >200
34 | O=C1NC(=O)/C(=C/c2cccc(C(F)(F)F)c2)N1 | -2.06 | 115
35 | CCCOc1ccc(/C=C2\NC(=O)NC2=O)cc1 | -1.89 | 77
36 | O=C1NC(=O)/C(=C/c2c[nH]c3ccccc23)N1 | -2.3 | >200
37 | COc1cccc(/C=C2\NC(=O)NC2=O)c1 | -2.3 | >200
38 | COc1ccc(/C=C2\NC(=O)NC2=O)c(OC)c1 | -2.24 | 175
39 | O=C1NC(=O)/C(=C/c2cccc([N+](=O)[O-])c2)N1 | -2.3 | >200
40 | Cc1cc(C)c(/C=C2\NC(=O)NC2=O)cc1C | -2.3 | >200
41 | O=C1NC(=O)/C(=C/c2ccccc2C(F)(F)F)N1 | -2.3 | >200
42 | CCc1ccc(/C=C2\NC(=O)NC2=O)cc1 | -1.87 | 74
43 | COc1ccccc1/C=C1\NC(=O)NC1=O | -1.92 | 84
44 | O=C1NC(=O)/C(=C/c2ccc(F)c(F)c2)N1 | -2.08 | 121
45 | O=C1NC(=O)/C(=C/c2cccc(Cl)c2)N1 | -1.91 | 82
46 | O=C1NC(=O)/C(=C/c2cccc(O)c2)N1 | -2.3 | >200
47 | CCCCOc1ccc(/C=C2\NC(=O)NC2=O)cc1 | -2.3 | >200
48 | O=C1NC(=O)/C(=C/c2ccccc2F)N1 | -2.3 | >200
49 | CCCCc1ccc(/C=C2\NC(=O)NC2=O)cc1 | -2.08 | 121
50 | O=C1NC(=O)/C(=C/c2ccc(OCc3ccccc3)cc2)N1 | -2.2 | 157
51 | O=C1NC(=O)/C(=C/c2cccc(Oc3ccccc3)c2)N1 | -2.3 | >200
52 | COc1ccc(/C=C2\NC(=O)NC2=O)cc1 | -2.3 | >200
53 | CCOc1ccccc1/C=C1\NC(=O)NC1=O | -2.3 | >200
54 | CCOc1ccc(/C=C2\NC(=O)NC2=O)cc1 | -2.03 | 107
55 | O=C1NC(=O)/C(=C/c2ccccc2Br)N1 | -2.3 | >200
